Assays:
β2-microglobulin (β2m) [1] = molecular target: T1, β2-microglobulin (β2m) (Homo sapiens, UniProt P61769); assay: ESI-IMS-MS of non-covalent complexes; type: biochemical
In short: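 45 μM β2m at pH 2.5 with test compound (0–1125 μM), shaken at 600 rpm, 25 °C, 48 h, three or more replicates pooled. Spun at 16,300x g for 30 min. Supernatant run on SDS-PAGE, and bands quantified as percent soluble protein versus compound:β2m molar ratio. Binding: 38 μM β2m, 10 mM ammonium formate pH 2.5, 40 or 400 μM compound, 10% acetonitrile, ESI-IMS-MS at 70 V cone.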

β2-microglobulin (β2m) [2] = molecular target: T1, β2-microglobulin (β2m); assay: ESI-IMS-MS of non-covalent complexes; type: binding

Row | IC50 (β2-microglobulin (β2m) [1]) [µM] | Structure (SMILES) | ESI-IMS-MS of non-covalent complexes (β2-microglobulin (β2m) [2])
1 | ~300 | CO[C@H]1/C=C/O[C@@]2(C)Oc3c(C)c(O)c4c(O)c(cc(O)c4c3C2=O)NC(=O)/C(C)=C\C=C\[C@H](C)[C@H](O)[C@@H](C)[C@@H](O)[C@@H](C)[C@H](OC(C)=O)[C@@H]1C [rifamycin SV] | 
2 |  | CO[C@H]1/C=C/O[C@@]2(C)Oc3c(C)c(O)c4c(O)c(c5c(nc6cc(C)ccn65)c4c3C2=O)NC(=O)/C(C)=C\C=C\[C@H](C)[C@H](O)[C@@H](C)[C@@H](O)[C@@H](C)[C@H](OC(C)=O)[C@@H]1C [rifaximin] | Instead, only the most compact conformer shows binding to this ligand (Figure 4c).
